# Measurements from ChEMBL document CHEMBL1629583, “Establishment of in vitro susceptibility testing methodologies and comparative activities of piperacillin in combination with the penem {beta}-lactamase inhibitor BLI-489” (2009).
# Experiments:
# Format in all cases: functional
# [1] = tested on: Citrobacter freundii; test: Antimicrobial activity against Citrobacter freundii clinical isolate after 18 to 22 hrs by broth microdilution method in presence of beta-lactamase inhibitor BLI-489
# Outline: (§1)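 CLSI broth microdilution in Mueller-Hinton II broth. Piperacillin serial dilutions were combined with BLI-489 held constant at 4 μg/ml. Inoculum was 10^5 CFU/ml. Plates were incubated 18 to 22 h at 35°C in ambient air. MIC was the lowest concentration completely inhibiting growth seen by the unaided eye. Piperacillin-tazobactam interpretive criteria were applied.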
# [2] = tested on: Escherichia coli; test: Antimicrobial activity against Escherichia coli clinical isolate after 18 to 22 hrs by broth microdilution method in presence of beta-lactamase inhibitor BLI-489
# Outline: (§2)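 CLSI broth microdilution in Mueller-Hinton II broth. Serial dilutions of piperacillin were tested with BLI-489 held at a constant 4 μg/ml. Inoculum was 10^5 CFU/ml. Plates were incubated 18 to 22 h at 35°C in ambient air. MIC was the lowest concentration giving complete growth inhibition by unaided eye.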
# [3] = tested on: Klebsiella pneumoniae; test: Antimicrobial activity against Klebsiella pneumoniae clinical isolate after 18 to 22 hrs by broth microdilution method in presence of beta-lactamase inhibitor BLI-489; outline: as §2
# [4] = tested on: Burkholderia cepacia; test: Antimicrobial activity against Burkholderia cepacia clinical isolate after 18 to 22 hrs by broth microdilution method in presence of beta-lactamase inhibitor Tazobactam
# Outline: (§3)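 Piperacillin-tazobactam was tested on recent clinical isolates by CLSI broth microdilution in Mueller-Hinton II broth, with tazobactam at constant 4 μg/ml. Wells held 10^5 CFU/ml and were incubated 18 to 22 h at 35°C in ambient air. MIC was the lowest concentration with no growth visible to the unaided eye.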
# [5] = tested on: Staphylococcus epidermidis; test: Antimicrobial activity against methicillin-resistant Staphylococcus epidermidis clinical isolate after 18 to 22 hrs by broth microdilution method in presence of beta-lactamase inhibitor BLI-489
# Outline: (§4)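 CLSI broth microdilution in Mueller-Hinton II broth. Antibiotic in serial dilution with the β-lactamase inhibitor held at a constant 4 μg/ml. Inoculum 10^5 CFU/ml. Incubated 18 to 22 h at 35°C in ambient air.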
# [6] = tested on: Escherichia coli; test: Antimicrobial activity against Escherichia coli clinical isolate after 18 to 22 hrs by broth microdilution method in presence of beta-lactamase inhibitor Tazobactam
# [7] = tested on: Serratia marcescens; test: Antimicrobial activity against AmpC beta-lactamase-producing Serratia marcescens clinical isolate after 18 to 22 hrs by broth microdilution method in presence of beta-lactamase inhibitor BLI-489; outline: as §1
# [8] = tested on: Staphylococcus haemolyticus; test: Antimicrobial activity against Staphylococcus haemolyticus clinical isolate after 18 to 22 hrs by broth microdilution method in presence of beta-lactamase inhibitor Tazobactam
# Outline: (§5)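 Piperacillin-tazobactam was tested by CLSI broth microdilution in Mueller-Hinton II broth against clinical isolates. Inoculum was 10^5 CFU/ml, with 18 to 22 h incubation at 35°C in ambient air. MIC was read as the lowest concentration completely inhibiting visible growth.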
# [9] = tested on: Bacteroides uniformis; test: Antimicrobial activity against Bacteroides uniformis clinical isolate after 18 to 22 hrs by broth microdilution method in presence of beta-lactamase inhibitor Tazobactam
# [10] = tested on: Parvimonas micra; test: Antimicrobial activity against Peptostreptococcus micros clinical isolate after 18 to 22 hrs by broth microdilution method in presence of beta-lactamase inhibitor BLI-489
# [11] = tested on: Staphylococcus aureus; test: Antimicrobial activity against methicillin-resistant Staphylococcus aureus clinical isolate after 18 to 22 hrs by broth microdilution method in presence of beta-lactamase inhibitor BLI-489; outline: as §4
# [12] = tested on: Clostridium perfringens; test: Antimicrobial activity against Clostridium perfringens clinical isolate after 18 to 22 hrs by broth microdilution method in presence of beta-lactamase inhibitor Tazobactam
# [13] = tested on: Enterococcus durans; test: Antimicrobial activity against Enterococcus durans clinical isolate after 18 to 22 hrs by broth microdilution method in presence of beta-lactamase inhibitor Tazobactam; outline: as §3
# [14] = tested on: Escherichia coli; test: Antimicrobial activity against AmpC beta-lactamase-producing Escherichia coli clinical isolate after 18 to 22 hrs by broth microdilution method in presence of beta-lactamase inhibitor Tazobactam; outline: as §3
# [15] = tested on: Morganella morganii; test: Antimicrobial activity against Morganella morganii clinical isolate after 18 to 22 hrs by broth microdilution method in presence of beta-lactamase inhibitor BLI-489; outline: as §2
# [16] = tested on: Proteus mirabilis; test: Antimicrobial activity against Proteus mirabilis clinical isolate after 18 to 22 hrs by broth microdilution method in presence of beta-lactamase inhibitor Tazobactam; outline: as §5
# [17] = tested on: Peptostreptococcus anaerobius; test: Antimicrobial activity against Peptostreptococcus anaerobius clinical isolate after 18 to 22 hrs by broth microdilution method in presence of beta-lactamase inhibitor Tazobactam
# [18] = tested on: Acinetobacter johnsonii; test: Antimicrobial activity against Acinetobacter johnsonii clinical isolate after 18 to 22 hrs by broth microdilution method in presence of beta-lactamase inhibitor BLI-489; outline: as §1
# [19] = tested on: Providencia rettgeri; test: Antimicrobial activity against Providencia rettgeri clinical isolate after 18 to 22 hrs by broth microdilution method in presence of beta-lactamase inhibitor Tazobactam; outline: as §5
# [20] = tested on: Acinetobacter lwoffii; test: Antimicrobial activity against Acinetobacter lwoffii clinical isolate after 18 to 22 hrs by broth microdilution method in presence of beta-lactamase inhibitor BLI-489; outline: as §1
# [21] = tested on: Haemophilus influenzae; test: Antimicrobial activity against beta-lactamase-negative Haemophilus influenzae clinical isolate after 18 to 22 hrs by broth microdilution method in presence of beta-lactamase inhibitor BLI-489
# Outline: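 Haemophilus isolates were tested in Haemophilus test medium by CLSI broth microdilution. Serial piperacillin dilutions carried BLI-489 fixed at 4 μg/ml. Inoculum was 10^5 CFU/ml, incubated 18 to 22 h at 35°C in ambient air. MIC was the lowest concentration completely inhibiting growth by eye.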
# [22] = tested on: Streptococcus pneumoniae; test: Antimicrobial activity against penicillin-susceptible Streptococcus pneumoniae clinical isolate after 18 to 22 hrs by broth microdilution method in presence of beta-lactamase inhibitor BLI-489
# Outline: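 Streptococci were tested by CLSI broth microdilution in Mueller-Hinton II broth plus 5% lysed horse blood. Piperacillin was serially diluted with BLI-489 fixed at a constant 4 μg/ml. Inoculum was 10^5 CFU/ml, with 18 to 22 h at 35°C in ambient air. MIC was the lowest concentration completely inhibiting growth by eye.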
# [23] = tested on: Enterococcus faecium; test: Antimicrobial activity against Enterococcus faecium clinical isolate after 18 to 22 hrs by broth microdilution method in presence of beta-lactamase inhibitor BLI-489; outline: as §2
compound,measurement,setting,value
CCN1CCN(C(=O)N[C@@H](C(=O)N[C@@H]2C(=O)N3[C@@H]2SC(C)(C)[C@@H]3C(=O)O)c2ccccc2)C(=O)C1=O [PIPERACILLIN],MIC50,[1],2 µg/mL
same,MIC90,[1],16 µg/mL
same,MIC50,[2],64 µg/mL
same,MIC90,[2],128 µg/mL
same,MIC50,[3],2 µg/mL
same,MIC90,[3],8 µg/mL
same,MIC50,[4],4 µg/mL
same,MIC90,[4],64 µg/mL
same,MIC50,[5],0.5 µg/mL
same,MIC90,[5],8 µg/mL
same,MIC50,[6],2 µg/mL
same,MIC90,[6],2 µg/mL
same,MIC50,[7],2 µg/mL
same,MIC90,[7],8 µg/mL
same,MIC50,[8],32 µg/mL
same,MIC90,[8],> 128 µg/mL
same,MIC50,[9],0.5 µg/mL
same,MIC90,[9],4 µg/mL
same,MIC,[10],≤ 0.015 µg/mL
same,MIC50,[10],≤ 0.015 µg/mL
same,MIC90,[10],≤ 0.015 µg/mL
same,MIC50,[11],32 µg/mL
same,MIC,[12],≤ 0.015 µg/mL
same,MIC50,[12],≤ 0.015 µg/mL
same,MIC90,[12],0.03 µg/mL
same,MIC50,[13],4 µg/mL
same,MIC90,[13],16 µg/mL
same,MIC50,[14],4 µg/mL
same,MIC90,[14],8 µg/mL
same,MIC50,[15],0.25 µg/mL
same,MIC90,[15],1 µg/mL
same,MIC50,[16],0.25 µg/mL
same,MIC90,[16],2 µg/mL
same,MIC,[17],≤ 0.015 µg/mL
same,MIC50,[17],≤ 0.015 µg/mL
same,MIC90,[17],≤ 0.015 µg/mL
same,MIC50,[18],4 µg/mL
same,MIC90,[18],16 µg/mL
same,MIC50,[19],2 µg/mL
same,MIC90,[19],16 µg/mL
same,MIC50,[20],4 µg/mL
same,MIC90,[20],16 µg/mL
same,MIC,[21],≤ 0.004 µg/mL
same,MIC50,[21],≤ 0.004 µg/mL
same,MIC90,[21],0.015 µg/mL
same,MIC,[22],≤ 0.004 µg/mL
same,MIC50,[22],≤ 0.004 µg/mL
same,MIC90,[22],≤ 0.004 µg/mL
same,MIC50,[23],4 µg/mL
same,MIC90,[23],> 128 µg/mL
